# Data: PubChem BioAssay
# Active and inactive are the calls of the source.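 Rule for the calls, unless noted: active = NADPH fluorescence slope more negative than the mean of all samples by about 3 SD, 99.7% confidence; inactive = the rest.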
# Legend:
# [1] = inhibitors of TNFa-induced NFkB p65 translocation, primary screen, imaging, HUVEC, MLSMR starter and 10KST1 sets (AID 438;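 active = inhibition above 20% together with a positive visual image hit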;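 note: compound added about 3h40 before a 20 min TNFalpha stimulation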;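 for inhibition: signal is the nuclear over cytoplasmic p65 intensity ratio per well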); details: HUVEC TNFa-induced p65 nuclear translocation; cell count: measured here: nuclei count (cytotoxicity indicator), at 2.08 µM; inhibition: at 2 µM, stronger effect = higher value, 0% TNFa-plus-vehicle, 100% no-TNFa wells
# [2] = endothelial E-selectin expression blockers – imaging, HUVEC, immunofluorescence, MLSMR starter and 10KST1 sets, primary screen (AID 487;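 active = visually confirmed hit in the image check and inhibition above 20%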;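 for inhibition: signal is fraction of cell area covered by stained E-selectin grains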;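 for nuclei count: 100% = median nuclei count of all wells on the same plate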); details: HUVEC TNFalpha-induced E-selectin immunofluorescence imaging, at 2 µM; inhibition: stronger effect = higher value; nuclei count: measured here: cell number, toxicity
# [3] = Primary imaging screen for DUSP6 inhibitors that restore phospho-Erk in transfected HeLa cells, chemical complementation (AID 609;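 active = compounds giving at least 50% inhibition in the cell-based MKP-3 phosphatase rescue imaging test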;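 for inhibition: phospho-Erk level distribution per well compared with pooled transfected vehicle control wells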); details: HeLa MKP-3 transfected, phospho-Erk imaging KS statistic, at 10 µM, cells stimulated with TPA for 15 min
# [4] = biological target: Dual specificity protein phosphatase 6 (Homo sapiens) (UniProt Q16828); assay: as above; details: HeLa MKP-3 transfected, phospho-Erk imaging KS statistic; at 10 µM; stronger effect = higher value; cells stimulated with TPA for 15 min
# Sequence of Dual specificity protein phosphatase 6 (Homo sapiens) (Q16828 whole entry, looked up): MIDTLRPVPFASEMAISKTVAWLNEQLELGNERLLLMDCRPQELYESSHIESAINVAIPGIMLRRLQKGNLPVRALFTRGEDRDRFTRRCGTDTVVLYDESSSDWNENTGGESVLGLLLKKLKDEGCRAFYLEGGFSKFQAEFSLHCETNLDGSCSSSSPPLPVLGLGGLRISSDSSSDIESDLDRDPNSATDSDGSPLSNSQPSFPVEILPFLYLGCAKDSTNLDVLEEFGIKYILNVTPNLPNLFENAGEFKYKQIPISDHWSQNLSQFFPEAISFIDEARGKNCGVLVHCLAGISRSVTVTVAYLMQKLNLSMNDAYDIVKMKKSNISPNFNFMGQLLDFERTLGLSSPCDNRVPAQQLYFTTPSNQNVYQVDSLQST
# [5] = biological target: Voltage-gated potassium channel subunit beta-2 (Rattus norvegicus) (UniProt P62483); assay: inhibitors of rat Kvbeta2 reductase activity – biochemical, NADPH fluorescence, primary screen (AID 622;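 active = fluorescence slope higher than the sample average by over 3 SD, cut at about -0.22 in these data, passing the limit was not always enough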;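 note: slope of raw intensity against log time taken from 70 to 1610 s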); details: recombinant KvBeta, 4-cyanobenzaldehyde reduction, at 10 µM, stronger effect = higher value
# Sequence of Voltage-gated potassium channel subunit beta-2 (Rattus norvegicus) (P62483 whole entry, looked up): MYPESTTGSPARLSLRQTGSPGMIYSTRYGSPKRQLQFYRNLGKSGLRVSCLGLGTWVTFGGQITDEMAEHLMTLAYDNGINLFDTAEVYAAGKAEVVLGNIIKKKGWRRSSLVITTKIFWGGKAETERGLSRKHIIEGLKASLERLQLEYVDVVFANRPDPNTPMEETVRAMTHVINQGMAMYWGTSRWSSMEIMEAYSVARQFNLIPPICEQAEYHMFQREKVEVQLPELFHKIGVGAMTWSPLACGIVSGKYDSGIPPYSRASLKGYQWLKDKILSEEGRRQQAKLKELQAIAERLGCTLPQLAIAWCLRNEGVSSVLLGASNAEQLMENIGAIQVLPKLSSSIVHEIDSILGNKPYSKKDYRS
# [6] = biological target: Voltage-gated potassium channel subunit beta-2 (Rattus norvegicus) (UniProt P62483); assay: enhancers of rat Kvbeta2 NADPH turnover – biochemical, NADPH fluorescence, primary screen (AID 623); details: Recombinant KvBeta, NADPH fluorescence decrease slope, 10 min; at 10 µM; stronger effect = lower value;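 note: fluorescence intensity change per second fitted from 20 to 320 s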
# [7] = biological target: Muscarinic acetylcholine receptor M4 (Homo sapiens) (UniProt P08173); assay: M4-linked GIRK flux change, two-sided – cell-based, HEK293 M4/GIRK, thallium flux, BTC-AM, M4 allosteric agonist project, primary screen (AID 625;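 active = fluorescence slope after compound addition differing from the mean of all tested samples at 99.7% confidence, mostly higher but some lower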;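 note: thallium influx through GIRK channels coupled to M4 in HEK293 cells with BTC-AM dye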); details: at 10 µM, actives lie on both sides
# Sequence of Muscarinic acetylcholine receptor M4 (Homo sapiens) (P08173 whole entry, looked up): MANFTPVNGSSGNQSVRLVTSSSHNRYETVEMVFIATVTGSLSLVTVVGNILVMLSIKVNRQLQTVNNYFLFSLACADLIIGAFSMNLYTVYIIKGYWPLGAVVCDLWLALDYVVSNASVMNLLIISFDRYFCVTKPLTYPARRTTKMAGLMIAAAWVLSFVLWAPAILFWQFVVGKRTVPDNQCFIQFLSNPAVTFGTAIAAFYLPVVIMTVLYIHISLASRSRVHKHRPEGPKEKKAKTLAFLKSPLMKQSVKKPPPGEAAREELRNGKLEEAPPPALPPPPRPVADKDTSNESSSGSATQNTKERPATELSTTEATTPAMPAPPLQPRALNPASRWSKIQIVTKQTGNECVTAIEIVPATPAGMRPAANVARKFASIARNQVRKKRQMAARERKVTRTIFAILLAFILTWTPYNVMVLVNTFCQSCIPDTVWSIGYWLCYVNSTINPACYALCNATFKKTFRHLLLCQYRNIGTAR
# In short: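 System: HEK293 cells with M4 receptor and GIRK channels | Incubation: Cells overnight at 37 °C, BTC-AM loading 1 h, reads 2 min total | Technique: Kinetic BTC-AM fluorescence sampled at 1 Hz, 10 s pre-addition baseline | Measure: Post-addition slope, 15–24 s, of baseline-normalized fluorescence | Control set: Carbachol positive, DMSO negative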
# [8] = inhibitors of larval lipid processing in zebrafish, primary screen, whole organism, PED6 fluorescence, gall bladder and intestine (AID 686;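 active = a full or partial loss of lipid-probe fluorescence in the fish gall bladder, intestine or both, judged by eye; inactive = no fluorescence loss, or compound toxic to the fish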;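 note: larvae 5 to 7 days old with five fish per well; signal comes from phospholipase A2 cleavage of quenched PED6 carried via bile; overnight exposure to compound and PED6 before scoring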); details: Zebrafish larvae PED6 lipid processing, fluorescence scoring; screened at 20 µM (by protocol)
# In short: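 Test system – live zebrafish larvae aged 5-7 days, whole organism · Buffer or medium – E3 fish medium · Reagent – quenched phospholipase substrate PED6, 100 nM final, ingested by larvae · Doses – 20 µM single dose · Incubation – overnight compound and PED6 incubation · Technique – visual fluorescence microscopy scoring of gall bladder, gut · Read-out basis – visual per-well fluorescence inhibition score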
# [9] = loss of swimming-algae plug formation – whole organism, Chlamydomonas reinhardtii, WT vs cilia-less mutant, absorbance, 96-well, primary screen (AID 463189;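 active = inhibition at or above 50% relative to wild type and mutant plate controls; inactive = inhibition below 50%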;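 note: 0% = wild type cc124 cells in DMSO and 100% = ciliumless bld1 mutant cells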); details: Chlamydomonas reinhardtii gravitaxis, OD600 absorbance, 2 days; at 10 µM; stronger effect = higher value
# [10] = measured here: cell density z-score
# [11] = measured here: nuclear c-Myc green intensity z-score
# [12] = measured here: nuclear pErk red intensity z-score, stronger effect = higher value
SMILES,cell count [1],inhibition [1],inhibition [2],nuclei count [2] [%],"z-score [3, 10]","z-score [3, 11]","z-score [3, 12]",inhibition [4],fluorescence slope [5],NADPH fluorescence slope [6],fluorescence slope [7],outcome [8],inhibition [9]
CN1CCc2c(C#N)c(N3CCCCC3)nc(N3CCOCC3)c2C1,534,-9.2% (inactive),-129% (inactive),127,0.848,-1.39,0.568,-0.584% (inactive),-0.418 (inactive),-5.8e-05 (inactive),0.00417 (inactive),inactive,4.52% (inactive)
N#Cc1nc(COc2ccccc2F)oc1NCCCn1ccnc1,465,-4% (inactive),-87.7% (inactive),136,-0.925,1.53,1.43,-0.624% (inactive),-0.414 (inactive),-2.3e-05 (inactive),0.00507 (inactive),inactive,-8.85% (inactive)
N#CCCN(C(=O)c1ccco1)c1ccccc1,600,3.1% (inactive),-91% (inactive),128,0.6,-1.06,-0.443,1.42% (inactive),-0.462 (inactive),-0.000111 (inactive),0.00534 (inactive),inactive,-5.86% (inactive)
CC(NC(=O)Nc1nnc(C(F)(F)F)s1)(C(F)(F)F)C(F)(F)F,640,3.6% (inactive),-157% (inactive),149,-0.473,0.624,0.273,1.63% (inactive),-0.465 (inactive),-5.5e-05 (inactive),0.00252 (inactive),inactive; toxic,1.97% (inactive)
CN(C)CCCNCCCCNC(=O)/C=N/O,458,3.8% (inactive),-56.6% (inactive),143,-0.174,-0.575,1.08,17.7% (inactive),-0.441 (inactive),-3.9e-05 (inactive),0.00523 (inactive),inactive,6.6% (inactive)
CCOC(=O)CNC(=O)CNC(=O)c1ccc(OC)cc1,394,-0.5% (inactive),6.4% (inactive),82.7,0.162,0.31,1.25,17.4% (inactive),-0.447 (inactive),-5.5e-05 (inactive),0.0051 (inactive),inactive,23.5% (inactive)
Cc1cc(=O)oc(C)c1C(=O)Nc1ccc2nsnc2c1,517,-2% (inactive),3.2% (inactive),164,0.355,0.546,0.697,5.95% (inactive),-0.278 (inactive),-2.8e-05 (inactive),0.00564 (inactive),inactive,-6.75% (inactive)
CCCCc1nc2sc3c(c2c(=O)[nH]1)CCC3,691,3.3% (inactive),8% (inactive),129,-0.915,0.812,-0.126,-9.53% (inactive),-0.421 (inactive),-4e-05 (inactive),0.00621 (inactive),inactive,34.8% (inactive)
Cc1ccc(C2CC(c3cccs3)n3nc(N)nc3N2)cc1 (stereo not given),390,-2% (inactive),-110% (inactive),149,-0.677,0.494,-0.466,3.56% (inactive),-0.429 (inactive),-0.000111 (inactive),0.00581 (inactive),inactive,31.5% (inactive)
Cc1cccc(N2CC(=O)N(c3cccc(C)c3)CC2=O)c1,691,-1.4% (inactive),-33.5% (inactive),201,-0.963,0.808,-0.574,3.97% (inactive),-0.477 (inactive),-5.4e-05 (inactive),0.00702 (inactive),inactive,-8.04% (inactive)
COn1c(SC2CCCCC2)nc2ccccc2c1=O,587,-3.1% (inactive),-35.7% (inactive),160,0.823,0.448,-1.08,-7.28% (inactive),-0.48 (inactive),-7.1e-05 (inactive),0.00976 (inactive),inactive,0.873% (inactive)
CN(C)c1ccc(NC(=O)c2sc(SCC(=O)Nc3nccs3)nc2N)cc1,700,-11.3% (inactive),0.8% (inactive),179,-1.08,1.63,0.495,1.98% (inactive),-0.491 (inactive),-9e-05 (inactive),0.00686 (inactive),inactive,-7.49% (inactive)
CCc1cc(=O)oc2cc(C)c(CN3CCCCC3)c(O)c12,612,-9.1% (inactive),31% (inactive),182,-0.916,-0.125,1.01,-8.95% (inactive),-0.464 (inactive),-6.3e-05 (inactive),0.00459 (inactive),inactive,4.62% (inactive)
O=C1CC(c2ccco2)CC(O)=C1C=NCCN1CCN(C2CC(=O)N(c3ccccc3)C2=O)CC1 (stereo not given),378,-0.3% (inactive),-133% (inactive),162,-1.98,0.592,0.0438,-4.78% (inactive),-0.462 (inactive),-6e-05 (inactive),0.00456 (inactive),inactive,-7.38% (inactive)
CCCCCOc1ccccc1C(=O)NCCCC(=O)O,352,-4.8% (inactive),-57.4% (inactive),116,0.366,-0.837,0.123,19.4% (inactive),-0.463 (inactive),-0.000126 (inactive),0.00541 (inactive),inactive,32.4% (inactive)
Cc1ccc(-n2ncc3c(NCc4ccc5c(c4)OCO5)ncnc32)c(C)c1,543,-12.5% (inactive),-35.3% (inactive),135,-0.519,1.64,-0.848,11.4% (inactive),-0.376 (inactive),4.1e-06 (inactive),0.0052 (inactive),inactive,47.1% (inactive)
CC1(C)CC(=O)C2=C(C1)OC(N)=C(C#N)C2C1C=CCCC1 (stereo not given),725,-1.5% (inactive),-74.9% (inactive),173,-0.465,0.0637,1.38,7.83% (inactive),-0.43 (inactive),-5.1e-05 (inactive),0.00473 (inactive),inactive,9.73% (inactive)
O=C1OC(N2CCN(C/C=C/c3ccccc3)CC2)c2ccccc21 (stereo not given),390,-1.2% (inactive),-65.2% (inactive),168,0.231,-0.597,0.38,14% (inactive),-0.458 (inactive),-0.000109 (inactive),0.00426 (inactive),inactive,28.9% (inactive)
O=C(Cc1ccccc1)Nc1cccc(-c2nnc(-c3ccco3)o2)c1,665,-8.6% (inactive),46.6% (inactive),188,0.0893,1.04,1.35,-9.53% (inactive),-0.485 (inactive),-5.1e-05 (inactive),0.00851 (inactive),inactive,-2.78% (inactive)
CCCSc1nnc(NC(=O)Nc2ccccc2)s1,655,-20.6% (inactive),-53.8% (inactive),184,0.599,-1.15,-0.322,5.35% (inactive),-0.484 (inactive),-5.4e-05 (inactive),0.00763 (inactive),inactive,-6.45% (inactive)
CCc1nc2c(sc3nc(N4CCOCC4)c4c(c32)CC(C)(C)OC4)c(=O)o1,537,0.8% (inactive),-123% (inactive),140,-0.303,0.948,-1.15,3.42% (inactive),-0.479 (inactive),-8.3e-05 (inactive),0.00481 (inactive),inactive,-8.15% (inactive)
CC(=O)N(Cc1ccccc1)c1ccc(C(=O)O)cc1,486,-9.7% (inactive),-65.3% (inactive),95.1,-0.584,0.905,1.49,3.42% (inactive),-0.454 (inactive),3.6e-05 (inactive),0.00471 (inactive),inactive,18% (inactive)
CCOC(=O)c1c(N)sc(=S)c2c1CCC2,618,-6.2% (inactive),-92.1% (inactive),139,0.668,-0.746,-1.03,-11.4% (inactive),-0.467 (inactive),-0.000294 (inactive),0.00293 (inactive),inactive,15% (inactive)
CCn1c(SCC(=O)NCc2ccco2)nnc1-c1ccc(N)cc1,669,-1% (inactive),19.4% (inactive),189,-0.439,0.193,-0.177,-3.95% (inactive),-0.491 (inactive),-4.4e-05 (inactive),0.00557 (inactive),inactive,6.36% (inactive)
COc1cc(=O)[nH]c(=O)n1CC(=O)c1ccccc1,719,-7.7% (inactive),-4.5% (inactive),160,-0.792,1.02,1.07,-2.09% (inactive),-0.452 (inactive),-3.7e-05 (inactive),0.00585 (inactive),inactive,-0.879% (inactive)
